Converted amounts (≈) assume the structure as drawn. The source made the active and inactive calls. The calls are words filed in the database; no cut-off is given here.
Experiments:
Assay type in all cases: functional
[1] = system: Syncephalastrum racemosum; experiment: Antifungal activity against Syncephalastrum racemosum RCMB 052003 at 10 mg/ml after 3 to 4 days by agar well diffusion method; details: for zone of inhibition at 10000 µg/mL: read-out: DIZ
In short: (§1)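 Agar well diffusion on Sabouraud dextrose agar (glucose–peptone–agar 40:10:15). Culture grown in Sabouraud broth for 3-4 days to 10^5 CFU mL⁻¹; 0.1 mL spread per plate. Wells sealed at the bottom with 0.8% soft agar, then loaded with 100 µl sample at 10 mg mL⁻¹ in DMSO; DMSO control. Incubated at 30 °C for 3–4 days. Zone caliper-read three times; triplicate tests; mean ± SD.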

Escherichia coli [2] = experiment: Antibacterial activity against Escherichia coli RCMB 000103 at 10 mg/ml after 24 hrs by agar well diffusion method; details: for zone of inhibition at 10000 µg/mL: RCMB 000103, 24 h, read-out: DIZ
In short: (§2)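 Agar well diffusion on nutrient agar (tryptone 1%, yeast extract 0.5%, NaCl 0.5%, agar 1%, pH 7.0). Plates spread with centrifuged pellets from a 24 h culture (about 10^4-10^6 CFU/ml). 100 µl of sample at 10 mg/mL in DMSO per 6 mm well, DMSO control. Incubated at 37 °C for 24 h. Inhibition zone diameter (mm) caliper-read three times; test run three times; mean ± SD.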

Geotrichum candidum [3] = experiment: Antifungal activity against Geotrichum candidum RCMB 052006 at 10 mg/ml after 3 to 4 days by agar well diffusion method; details: for zone of inhibition at 10000 µg/mL: read-out: DIZ; in short: as §1
Bacillus subtilis [4] = experiment: Antibacterial activity against Bacillus subtilis RCMB 000107 at 10 mg/ml after 24 hrs by agar well diffusion method; details: for zone of inhibition at 10000 µg/mL: RCMB 000107, 24 h, read-out: DIZ; in short: as §2
Staphylococcus aureus [5] = experiment: Antibacterial activity against Staphylococcus aureus RCMB 000106 at 10 mg/ml after 24 hrs by agar well diffusion method; details: for zone of inhibition at 10000 µg/mL: RCMB 000106, 24 h, read-out: DIZ; in short: as §2
Candida albicans [6] = experiment: Antifungal activity against Candida albicans RCMB 052002 at 10 mg/ml after 3 to 4 days by agar well diffusion method; details: for zone of inhibition at 10000 µg/mL: read-out: DIZ; in short: as §1
Aspergillus fumigatus [7] = experiment: Antifungal activity against Aspergillus fumigatus RCMB 002003 at 10 mg/ml after 3 to 4 days by agar well diffusion method; details: for zone of inhibition at 10000 µg/mL: read-out: DIZ; in short: as §1
Pseudomonas aeruginosa [8] = experiment: Antibacterial activity against Pseudomonas aeruginosa RCMB 000102 at 10 mg/ml after 24 hrs by agar well diffusion method; details: for zone of inhibition at 10000 µg/mL: RCMB 000102, 24 h, read-out: DIZ; in short: as §2
Aspergillus fumigatus [9] = experiment: Antifungal activity against Aspergillus fumigatus RCMB 002003 after 3 to 4 days by two fold serial dilution method
In short: (§3)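 MIC by agar plate method. Two-fold serial dilutions in Sabouraud dextrose broth, autoclaved at 121 °C for 25 min; DMSO control. Loop of culture diluted to 10⁵–10⁶ CFU mL⁻¹. Incubated at 30 °C for 3–4 days, then colonies counted. MIC taken as the lowest concentration fully inhibiting growth relative to control, ignoring a single colony or faint haze.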

Candida albicans [10] = experiment: Antifungal activity against Candida albicans RCMB 052002 after 3 to 4 days by two fold serial dilution method; in short: as §3
Pseudomonas aeruginosa [11] = experiment: Antibacterial activity against Pseudomonas aeruginosa RCMB 000102 after 24 hrs by two fold serial dilution method; details: RCMB 000102, 24 h
In short: (§4)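 MIC by agar plate method. Two-fold serial dilutions in nutrient broth (beef extract 5 g, peptone 10 g per litre, pH 7.0), autoclaved at 121 °C for 25 min; DMSO control. Loop inoculum diluted to 10⁵–10⁶ CFU mL⁻¹. Incubated at 37 °C for 24 h, then colonies counted. MIC taken as the lowest concentration giving complete inhibition, ignoring a single colony or faint haze.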

Geotrichum candidum [12] = experiment: Antifungal activity against Geotrichum candidum RCMB 052006 after 3 to 4 days by two fold serial dilution method; in short: as §3
Escherichia coli [13] = experiment: Antibacterial activity against Escherichia coli RCMB 000103 after 24 hrs by two fold serial dilution method; details: RCMB 000103, 24 h; in short: as §4
Bacillus subtilis [14] = experiment: Antibacterial activity against Bacillus subtilis RCMB 000107 after 24 hrs by two fold serial dilution method; details: RCMB 000107, 24 h; in short: as §4
Staphylococcus aureus [15] = experiment: Antibacterial activity against Staphylococcus aureus RCMB 000106 after 24 hrs by two fold serial dilution method; details: RCMB 000106, 24 h; in short: as §4
[16] = system: Syncephalastrum racemosum; experiment: Antifungal activity against Syncephalastrum racemosum RCMB 052003 after 3 to 4 days by two fold serial dilution method; in short: as §3
Bacillus subtilis [17] = experiment: Antibacterial activity against Bacillus subtilis RCMB 000107 at 30 mg/ml after 24 hrs by agar well diffusion method; details: RCMB 000107, 24 h, read-out: DIZ
Staphylococcus aureus [18] = experiment: Antibacterial activity against Staphylococcus aureus RCMB 000106 at 30 mg/ml after 24 hrs by agar well diffusion method; details: RCMB 000106, 24 h, read-out: DIZ
[19] = system: Syncephalastrum racemosum; experiment: Antifungal activity against Syncephalastrum racemosum RCMB 052003 at 30 mg/ml after 3 to 4 days by agar well diffusion method; details: read-out: DIZ

| SMILES | diameter of the inhibition zone (DIZ) [1] | diameter of the inhibition zone (DIZ) (Escherichia coli [2]) | zone of inhibition at 10000 µg/mL (Geotrichum candidum [3]) | zone of inhibition at 10000 µg/mL (Bacillus subtilis [4]) | zone of inhibition at 10000 µg/mL (Staphylococcus aureus [5]) | zone of inhibition at 10000 µg/mL (Candida albicans [6]) | zone of inhibition at 10000 µg/mL (Aspergillus fumigatus [7]) | diameter of the inhibition zone (DIZ) (Pseudomonas aeruginosa [8]) | zone of inhibition at 10000 µg/mL [1] | zone of inhibition at 10000 µg/mL (Escherichia coli [2]) | other results |
| --- | --- | --- | --- | --- | --- | --- | --- | --- | --- | --- | --- |
| CCOC(=O)C(=O)CC(=O)Nc1c(C)n(C)n(-c2ccccc2)c1=O | inactive | inactive | 13.4 mm | 16.2 mm | 16.3 mm | 10.6 mm | 11.1 mm | inactive |  |  |  |
| CCOC(=O)c1c(Nc2c(C)n(C)n(-c3ccccc3)c2=O)csc1N |  |  | 22 mm | 25.3 mm | 20.2 mm | 16.4 mm | 22.1 mm |  | 18.2 mm | 23.8 mm | MIC (Aspergillus fumigatus [9]): 19 µg/mL (≈ 51 µM); MIC (Candida albicans [10]): 78 µg/mL (≈ 209 µM); MIC (Pseudomonas aeruginosa [11]): 39 µg/mL (≈ 105 µM); MIC (Geotrichum candidum [12]): 39 µg/mL (≈ 105 µM); MIC (Escherichia coli [13]): 19 µg/mL (≈ 51 µM); MIC (Bacillus subtilis [14]): 19 µg/mL (≈ 51 µM); MIC (Staphylococcus aureus [15]): 39 µg/mL (≈ 105 µM); zone of inhibition at 10000 µg/mL (Pseudomonas aeruginosa [8]): 20.8 mm; MIC [16]: 39 µg/mL (≈ 105 µM) |
| Cc1c(Nc2csc3ncn(N)c(=N)c23)c(=O)n(-c2ccccc2)n1C | inactive | inactive |  |  |  |  |  | inactive |  |  | diameter of the inhibition zone (DIZ) (Geotrichum candidum [3]): inactive; diameter of the inhibition zone (DIZ) (Bacillus subtilis [4]): inactive; diameter of the inhibition zone (DIZ) (Staphylococcus aureus [5]): inactive; diameter of the inhibition zone (DIZ) (Candida albicans [6]): inactive; diameter of the inhibition zone (DIZ) (Aspergillus fumigatus [7]): inactive |
| CCO/C=N\c1scc(Nc2c(C)n(C)n(-c3ccccc3)c2=O)c1C#N |  |  | 17.4 mm | 19.2 mm | 18.4 mm | 14.2 mm | 19.2 mm |  | 8.5 mm | 13.8 mm | MIC (Aspergillus fumigatus [9]): 78 µg/mL (≈ 204 µM); MIC (Candida albicans [10]): 156 µg/mL (≈ 409 µM); MIC (Pseudomonas aeruginosa [11]): 78 µg/mL (≈ 204 µM); MIC (Geotrichum candidum [12]): 78 µg/mL (≈ 204 µM); MIC (Escherichia coli [13]): 156 µg/mL (≈ 409 µM); MIC (Bacillus subtilis [14]): 39 µg/mL (≈ 102 µM); MIC (Staphylococcus aureus [15]): 78 µg/mL (≈ 204 µM); zone of inhibition at 10000 µg/mL (Pseudomonas aeruginosa [8]): 16.2 mm; MIC [16]: 625 µg/mL (≈ 1640 µM) |
| Cc1c(Nc2csc(N)c2C#N)c(=O)n(-c2ccccc2)n1C |  |  | 22.4 mm | 27.2 mm | 23.9 mm | 17.2 mm | 24.3 mm |  | 18.9 mm | 24.4 mm | MIC (Aspergillus fumigatus [9]): 19 µg/mL (≈ 58.4 µM); MIC (Candida albicans [10]): 39 µg/mL (≈ 120 µM); MIC (Pseudomonas aeruginosa [11]): 39 µg/mL (≈ 120 µM); MIC (Geotrichum candidum [12]): 19 µg/mL (≈ 58.4 µM); MIC (Escherichia coli [13]): 19 µg/mL (≈ 58.4 µM); MIC (Bacillus subtilis [14]): 9.5 µg/mL (≈ 29.2 µM); MIC (Staphylococcus aureus [15]): 19 µg/mL (≈ 58.4 µM); zone of inhibition at 10000 µg/mL (Pseudomonas aeruginosa [8]): 22.8 mm; MIC [16]: 39 µg/mL (≈ 120 µM) |
| Cc1c(Nc2csc(NC(=O)CCl)c2C#N)c(=O)n(-c2ccccc2)n1C |  |  | 18.3 mm | 24.1 mm | 19.4 mm | 15.4 mm | 20.1 mm |  | 11.2 mm | 16.2 mm | MIC (Aspergillus fumigatus [9]): 39 µg/mL (≈ 97 µM); MIC (Candida albicans [10]): 156 µg/mL (≈ 388 µM); MIC (Pseudomonas aeruginosa [11]): 39 µg/mL (≈ 97 µM); MIC (Geotrichum candidum [12]): 78 µg/mL (≈ 194 µM); MIC (Escherichia coli [13]): 78 µg/mL (≈ 194 µM); MIC (Bacillus subtilis [14]): 19 µg/mL (≈ 47.3 µM); MIC (Staphylococcus aureus [15]): 39 µg/mL (≈ 97 µM); zone of inhibition at 10000 µg/mL (Pseudomonas aeruginosa [8]): 18.9 mm; MIC [16]: 313 µg/mL (≈ 779 µM) |
| CN[C@@H]1[C@H](O[C@H]2[C@H](O[C@H]3[C@H](O)[C@@H](O)[C@H](N=C(N)N)[C@@H](O)[C@@H]3N=C(N)N)O[C@@H](C)[C@]2(O)C=O)O[C@@H](CO)[C@H](O)[C@H]1O [STREPTOMYCIN] |  |  |  |  |  |  |  |  |  |  | zone of inhibition at 30000 µg/mL (Bacillus subtilis [17]): 29 mm; zone of inhibition at 30000 µg/mL (Staphylococcus aureus [18]): 25 mm |
| Cc1c(Nc2csc3c2C(=O)N[S+]([O-])N3)c(=O)n(-c2ccccc2)n1C (centres undefined) |  | inactive | 14.4 mm | 19.2 mm | 18.3 mm | 13.4 mm | 15.1 mm | inactive | 10.6 mm |  |  |
| Clc1ccccc1C(c1ccccc1)(c1ccccc1)n1ccnc1 [CLOTRIMAZOLE] |  |  |  |  |  |  |  |  |  |  | zone of inhibition at 30000 µg/mL [19]: 20 mm |
| CC1(C)S[C@@H]2[C@H](NC(=O)Cc3ccccc3)C(=O)N2[C@H]1C(=O)O [PENICILLIN G] |  |  |  |  |  |  |  |  |  |  | zone of inhibition at 30000 µg/mL (Bacillus subtilis [17]): 32.5 mm; zone of inhibition at 30000 µg/mL (Staphylococcus aureus [18]): 29.4 mm |
| Cc1c(Nc2csc(N)c2C(N)=O)c(=O)n(-c2ccccc2)n1C | inactive | inactive |  |  |  |  |  | inactive |  |  | diameter of the inhibition zone (DIZ) (Geotrichum candidum [3]): inactive; diameter of the inhibition zone (DIZ) (Bacillus subtilis [4]): inactive; diameter of the inhibition zone (DIZ) (Staphylococcus aureus [5]): inactive; diameter of the inhibition zone (DIZ) (Candida albicans [6]): inactive; diameter of the inhibition zone (DIZ) (Aspergillus fumigatus [7]): inactive |
| Cc1c(NC(=O)CC(=O)C(=O)NN)c(=O)n(-c2ccccc2)n1C |  | inactive | 13.4 mm | 14.4 mm | 17.2 mm |  | 11.2 mm | inactive | 13.4 mm |  | diameter of the inhibition zone (DIZ) (Candida albicans [6]): inactive |
| Cc1c(NC(=O)/C=C/c2cccs2)c(=O)n(-c2ccccc2)n1C | inactive | inactive |  | 11.2 mm | 11 mm | 13.4 mm | 14.2 mm | inactive |  |  | diameter of the inhibition zone (DIZ) (Geotrichum candidum [3]): inactive |
| CC(=O)Nc1c(C)n(C)n(-c2ccccc2)c1=O | inactive |  | 13.4 mm | 13.2 mm | 15.9 mm | 12.2 mm | 14.3 mm | inactive |  | 11.4 mm |  |
| CCC(C)n1ncn(-c2ccc(N3CCN(c4ccc(OCC5COC(Cn6cncn6)(c6ccc(Cl)cc6Cl)O5)cc4)CC3)cc2)c1=O (centres undefined) [ITRACONAZOLE] |  |  |  |  |  |  |  |  |  |  | zone of inhibition at 30000 µg/mL [19]: 22 mm |
| Cc1c(Nc2csc3ncnc(N)c23)c(=O)n(-c2ccccc2)n1C |  |  | 12.8 mm | 15.2 mm | 13.9 mm | 11 mm | 12.5 mm | inactive | 13.4 mm | 10.4 mm |  |
